Measured values taken from ChEMBL document CHEMBL4513216, “Probing the Open Global Health Chemical Diversity Library for Multistage-Active Starting Points for Next-Generation Antimalarials” (ACS Infect Dis, 2020).

Experiment: Toxicity liver stage against HepG2, at 10uM
Type: cell-based
Design: test concentration 10 uM, cell line HepG2-A16-CD81EGFP
Conditions: human, HepG2-A16-CD81EGFP cells; read-out: INHIBITION
Outline: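 Uninfected HepG2-A16-CD81EGFP cells, 3 × 10^3 per well, 1536-well, plated on prespotted compound at 10 μM final, parasite-free screening media added to match infected plates; puromycin 10 μM positive, DMSO 0.5% negative; run in parallel with 48 h PbLuc assay at 37 °C, 5% CO2; viability by CellTiter-Glo luminescence, normalized to controls.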

Point of comparison: `CN(Cc1ccc(N(C)C)cc1)C(=O)c1cc2c([nH]c1=O)CCCC2=O`, cytotoxicity at 10 µM -3.34%. Against it:
- Cc1nn(CCC#N)c(C)c1[C@@H]1C=C[C@@H](NCc2ccc(F)cc2)C1 — higher, 2%
- CCc1nc(-c2ccc(NC(=O)N3CCOCC3)cc2)no1 — higher, 5.48%
- O=C(Nc1ccc(Br)cc1F)c1cc(CN2CCOCC2)on1 — higher, 6.39%
- CCOC(=O)[C@@H]1[C@H]2CN(C(=O)OC)CCN2C[C@H]1c1ccccc1 — higher, 6.72%
- CC(C)Nc1nc(C(=O)Nc2ccccn2)cs1 — higher, 5.15%
- COc1cccc(-c2cc(C(=O)Nc3nc[nH]n3)[nH]n2)c1 — lower, -5.51%
- COc1ccc(-c2cc(C(=O)Nc3nc[nH]n3)[nH]n2)cc1 — lower, -12.1%
- O=C(Nc1ncnc2c1CCC2)c1cccc(F)c1 — lower, -172%
- COCC(C)(O)CNC(=O)c1cc(-c2cc(OC)ccc2OC)nn1C (stereo not drawn) — lower, -6.42%
- Cn1cccc1CN(C(=O)CC(CC(=O)O)c1cccs1)C1CC1 (stereo not drawn) — higher, 2.27%
- Cn1cccc1C(=O)N1CCC2(CC1)CN(S(C)(=O)=O)c1ccccc12 — higher, 4.73%
- O=C(c1ccnnc1)N1CC2(CCN(c3ncccn3)C2)C1 — higher, 5.62%
- Cc1ccccc1C(=O)N1CC(C(=O)NCC2CC2)C2(CCOCC2)C1 (stereo not drawn) — higher, 3.54%
- O=S(=O)(NC1=NCN(CCc2cccs2)CN1)c1ccc(Br)cc1 — higher, -2.35%
- CC1(C)CC(=O)c2cnc3nc(N4CCOCC4)nc(O)c3c2C1 — higher, 1.21%
- O=C(CSC1CCc2ccccc2NC1=O)NC1CC1 (stereo not drawn) — higher, 6.58%
- CCOc1ccc(Cl)cc1CNCCCn1ccnc1 — higher, 1.36%
- Cn1cc(CN2C[C@@H]3COC[C@]3(COc3ccc(C#N)cn3)C2)cn1 — lower, -11.3%
- Cn1cc(C[C@H]2[C@@H](O)CCN2C(=O)C2CC=CC2)cn1 — higher, 5.6%
- NC(=O)c1c(-c2ccc(Cl)cc2Cl)csc1NC(=O)CCCC(=O)O — higher, 5.97%
- CC(C)c1noc(C2CCN(C(=O)c3cccs3)CC2)n1 — higher, 1.51%
- c1ccc(CO[C@H]2CN(c3ncccn3)C[C@@]23CCCO3)cc1 — lower, -6.11%
- CNC(=O)C1CN(c2cc(C)ncn2)CCN1Cc1ccccc1 (stereo not drawn) — higher, 10%
- Cc1ccnn1CCNC(=O)c1cnc(N(C)C)nc1 — higher, 2.24%
- COc1ccc(F)cc1C(=O)N(C)[C@@H]1CC[C@@H](O)[C@@H]1O — higher, 7.81%
- Cc1cccc(C2CCN(S(=O)(=O)c3cn(C)cn3)CC2)n1 — lower, -20.2%
- c1cncc(CC2CN(c3cccnc3)CCO2)c1 (stereo not drawn) — higher, -0.41%
- CC(C)(C)C(=O)Nc1ccc(Oc2ccsc2C(=O)O)cc1 — higher, 7.26%
- COc1ccccc1[S+]([O-])CC(=O)NCc1cc(F)cc(F)c1 (stereo not drawn) — higher, 24.3%
- CNS(=O)(=O)c1cccc(S(=O)(=O)Nc2ncc(C)s2)c1 — lower, -4.79%
- OC1(CNc2ccc(Br)cn2)CCSCC1 — higher, 5.63%
- COCCNC(=O)NCc1ccc(-n2ccc(C(F)(F)F)n2)cc1 — lower, -7.29%
- OCCN1CCC(CNCc2cn(-c3ccccc3)nn2)CC1 — higher, 0.03%
- CN(CC(N)=O)Cc1cc(Cl)cc2cccnc12 — higher, 6.37%
- CC(C)Sc1ccc(N2CCN(Cc3ccccn3)CC2)nn1 — higher, 2.11%
- O=C(NS(=O)(=O)c1cccc(C(F)(F)F)c1)c1cscn1 — higher, 1.67%
- Cc1noc(C)c1CS(=O)(=O)CC(=O)NCCc1cccs1 — higher, -1.6%
- CCCN1CCCN(C(=O)Nc2ccc3c(c2)OCO3)CC1 — lower, -4.92%
- Cc1cc(N(C)C)nc(N2CC(n3cccn3)C2)n1 — higher, -3.24%
- c1cc(-c2noc(C3CCC3)n2)cc(N2CCCCC2)n1 — higher, -1.39%
- CSCC(C)(O)CNC(=O)c1cc(F)ccc1Br (stereo not drawn) — lower, -5.41%
- COC(=O)N1CCN(Cc2csc(-c3ncccn3)n2)CC1 — lower, -7.53%
- CC(C)c1cnc(CN(C)C2CCN(CCc3ccccn3)C2)o1 (stereo not drawn) — higher, 2.37%
- CCC(CC)NC(=O)NCc1ccnc(-n2ccnc2C)c1 — higher, -1.21%
- c1coc(CNc2nnc(Cc3ccsc3)o2)c1 — higher, -2.28%
- CC(NC(=O)COC1CCCC1)c1nc(-c2ccccc2)c[nH]1 (stereo not drawn) — higher, 4.24%
- CCNC(=O)N1CCC(NC(=O)NCCc2cc3ccccc3o2)C1 (stereo not drawn) — lower, -51.8%
- CN(C)c1nccc(CNS(=O)(=O)c2cc(Cl)cc(Cl)c2)n1 — lower, -138%
- CCc1cnc(CN2C(=O)CC3(CCSC3)C2=O)o1 (stereo not drawn) — lower, -9.36%
- Cc1cccc(OCCNC(=O)C(C)S(=O)(=O)c2ccccn2)c1 (stereo not drawn) — higher, 5.76%
- Cc1cc(CS(=O)(=O)C(C)c2ccc(F)cc2)on1 (stereo not drawn) — higher, -0.0986%
- CC(c1ccccn1)N(C)C(=O)NCCn1c(=O)oc2ccccc21 (stereo not drawn) — lower, -6.37%
- Cc1cccc(C(=O)Nc2c(C(N)=O)n[nH]c2C)c1C — higher, -1.49%
- COCc1noc(CCC(=O)c2ccc3c(c2)OCCO3)n1 — higher, 0.923%
- COc1ccc(C)cc1NC(=O)CNc1ccn(CC(N)=O)n1 — lower, -8.28%
- CS(=O)(=O)NCC(=O)NC(Cc1ccccc1)C1CCCC1 (stereo not drawn) — higher, 0.69%
- O=C(Cc1ccccc1O)Nc1ccc(N2CCCC2)nc1 — higher, 9.31%
- Cc1cc(N2CCC(NC(=O)CCc3cnn(C)c3)CC2)nc(C)n1 — higher, -2.01%
- CC(=O)N(C)Cc1ccc(OCc2cccs2)cc1 — higher, 12.4%
- CC1CCN(C(=O)CSCc2nc(C3CC3)no2)CC1 — higher, 1.26%
- Cn1ncnc1NCc1ccc(F)cc1 — higher, 0.361%
- CC(C)c1nsc(NC2CCOC3(CCCC3)C2)n1 (stereo not drawn) — higher, 8.83%
- Cc1cc(F)c(S(=O)(=O)N(C)CCn2cccn2)cc1F — higher, 0.532%
- Cc1noc(C)c1C[S+]([O-])Cc1cn2cccc(C)c2n1 (stereo not drawn) — higher, 2.14%
- NCC(c1ccccc1)N1CCc2sccc2C1 (stereo not drawn) — higher, 1.88%
- CC(C)n1cc(CN2CCCN(C(=O)c3nccnc3N)CC2)cn1 — higher, 7.13%
- CC(Oc1ccccc1C(F)(F)F)C(=O)NCCC(=O)N(C)C (stereo not drawn) — lower, -4.25%
- O=C1O[C@@H]2CN(Cc3ccncc3)C[C@@H]2N1CCCN1CCOCC1 — lower, -6.13%
- O=C(Cn1ccc(=O)cc1)NCc1ccc2sccc2c1 — higher, 0.592%
- Cc1cccc2c1nc(COCC(=O)O)n2-c1cnc(N)cn1 — higher, 0.238%
- COCCCC1CCCCN1S(=O)(=O)c1cccc(C#N)c1 (stereo not drawn) — lower, -133%
- CC(C)(CN1CCC2(CCCNC2)C1)N1CCOCC1 (stereo not drawn) — lower, -141%
- NC(=O)c1ccc(N2CCN(Cc3cccc4nsnc34)CC2)nc1 — higher, 34.1%
- Cc1c(NC(=O)NC2CCOCC2)cccc1C(=O)N1CCCC1 — higher, 12%
- Cc1nc(CCN)cc(N2CCOc3ccc(Cl)cc3C2)n1 — higher, -0.29%
- CSCc1ccc(N(C)CC2CCCN(C(C)C)C2)nc1 (stereo not drawn) — lower, -128%
- CCCn1ncnc1C(C)NC(=O)C1CCN(CC(N)=O)CC1 (stereo not drawn) — lower, -140%
- O=C(c1scc2c1OCCO2)N1CCN(Cc2cccc(F)c2)CC1 — higher, 0.993%
- CN(CCc1ccccc1)c1cnn(CC2COCCO2)c(=O)c1 (stereo not drawn) — lower, -10.3%
- O=C(O)[C@@H]1CN(C(=O)NCC2CCCCC2)C[C@H]1c1ccccn1 — higher, 7.15%
- CCCC1(CO)CCCN(C(=O)CNC(N)=O)C1 (stereo not drawn) — higher, 0.83%
- O=C1NCCN(Cc2ccccc2)C1CC(=O)N1CCc2n[nH]cc2C1 (stereo not drawn) — lower, -6.73%
- CCCn1ncc(-c2nc3c(cnn3CC)[nH]2)c1C — higher, 4.05%
- CN(C)c1ccc(CN2CCC(C(O)Cc3ccccc3)CC2)cn1 (stereo not drawn) — higher, -1.29%
- CCSCC(C)NCc1nc(-c2cccnc2)no1 (stereo not drawn) — lower, -7.66%
- N#Cc1c(C2CC2)cc(-c2ccc(F)c(F)c2)nc1N — lower, -5.73%
- COc1cccc(-c2n[nH]cc2C(=O)NC(C)c2nc(C(C)C)no2)c1 (stereo not drawn) — higher, -2.75%
- CCc1c(C)nn(CCNC(=O)C2CCCN(C(=O)N(C)C)C2)c1C (stereo not drawn) — lower, -4.42%
- O=C(Nc1cc(C(F)(F)F)c[nH]c1=O)N1CCSCC1 — lower, -5.1%
- c1ccc(-c2nnc(CN3CCCC3Cn3cncn3)o2)cc1 (stereo not drawn) — lower, -7.42%
- Cc1cccc(OCCNC(=O)CN2CCN(C)CC2C)c1 (stereo not drawn) — higher, -2.66%
- COc1ccc(CCN(C)C2CCCN(Cc3noc(C)n3)C2)cc1 (stereo not drawn) — lower, -4.59%
- c1ccc2oc(N3CCCC3Cn3cncn3)nc2c1 (stereo not drawn) — lower, -14.4%
- COc1cc(C)nc(N2CCN(C(=O)c3ccn(C)c(=O)c3)CC2)n1 — lower, -12.8%
- CCNc1cc2c(nn1)CCN(C(=O)Cc1ccc(C)nc1)C2 — lower, -3.63%
- CN(C)c1cc(C(=O)N2CCN(c3nccs3)CC2)ccn1 — lower, -10.8%
- O=C(Nc1ccncc1)N(CCO)Cc1ccsc1 — lower, -3.98%
- c1ccc(-c2nc(CN3CCCCC3Cn3cncn3)co2)cc1 (stereo not drawn) — lower, -14.4%
- Cc1cc(C)n(CC2CCCN2C(=O)Cc2c(C)nn(C)c2C)n1 (stereo not drawn) — lower, -13.8%
- Cc1cc(C(=O)N2CCCC(n3cncn3)C2)c(C)n1CC1CC1 (stereo not drawn) — higher, 2.37%
- CC(C)c1nc(C2CCCN(C(=O)c3ccc4nncn4c3)C2)no1 (stereo not drawn) — lower, -4.38%
- COCc1nc(C(=O)N2CCCC2Cn2cc(C)cn2)cs1 (stereo not drawn) — higher, -1.36%
- CCc1noc(C)c1C(=O)N1CCCN(Cc2cscn2)CC1 — higher, -0.448%
- CCn1cnnc1C1CCN(C(=O)COc2ccccc2OC)CC1 — lower, -4.41%
- O=C1[C@H]2CN(Cc3nccs3)C[C@H]2CN1c1cncnc1 — lower, -81.9%
- CCN(CC)CC1CN(Cc2nccs2)Cc2nccn2C1 (stereo not drawn) — higher, 1.13%
- Cc1cccc(CN2CC[C@@H]3[C@@H]2CCN3C(=O)c2cc(C)on2)n1 — higher, -0.762%
- O=C(CC1CCCC1)N1CCC2(CCN2Cc2ccc(F)cc2)C1 (stereo not drawn) — lower, -5.66%
- Cc1nnsc1CN1C[C@H]2CC[C@@H](C1)N(Cc1c(C)noc1C)C2=O — lower, -4.56%
- Cc1ccc(NC(=O)Nc2c(O)c3ccccc3oc2=O)cc1C — higher, 5.89%
- CCN1C(=O)CCC12CCC(NC(=O)c1cnccn1)CC2 (stereo not drawn) — higher, -2.42%
- CC(C)NC(=O)[C@H]1C[C@H]2CN(C(=O)NCc3ccccc3)C[C@@H]1O2 — higher, 5.5%
